In brackets after ≈: the same amount, converted by molar mass. Each block holds one compound with its values, some of them ahead of it.
What was measured:
Pseudomonas aeruginosa [1] = assay: Antibiofilm activity against Pseudomonas aeruginosa at 50 ug/ml after 24 hrs by microplate reader analysis; assay type: functional
Pseudomonas aeruginosa [2] = assay: Antibacterial activity against Pseudomonas aeruginosa assessed as growth inhibition at 50 ug/ml after 24 hrs by microplate reader analysis; assay type: functional; settings: read-out: GI
Pseudomonas aeruginosa [3] = assay: Antibacterial activity against Pseudomonas aeruginosa assessed as growth inhibition after 24 hrs by microplate reader analysis; assay type: functional, organism-based
Method in brief: (§1)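 IC50 for growth and biofilm formation found by serial dilution to the concentration giving 50% inhibition.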

Pseudomonas aeruginosa [4] = assay: Reduction of extracellular DNA in Pseudomonas aeruginosa biofilm after 48 hrs by UV-spectrophotometry; assay type: functional, organism-based
Method in brief: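 eDNA measured as the change in absorbance of biofilm lysate at 260 nm versus untreated controls; mean ± standard deviation.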

Pseudomonas aeruginosa [5] = assay: Antibiofilm activity against Pseudomonas aeruginosa after 24 hrs by microplate reader analysis; assay type: functional, organism-based; method in brief: as §1
Pseudomonas aeruginosa [6] = assay: Inhibition of MDH in Pseudomonas aeruginosa biofilm after 48 hrs by UV-spectrophotometry
Method in brief: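 MDH in biofilm read as the change in absorbance of the reaction mixture at 340 nm, relative to untreated controls; mean ± standard deviation.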

SMILES: CCOC(=O)C1=C(Nc2ccc(C(=O)OCC)cc2)C(=O)N(c2ccc(C(=O)OCC)cc2)C1C(=O)OCC (stereo not drawn)
- inhibition at 50 µg/mL (Pseudomonas aeruginosa [1]): 37.8%
- inhibition of growth at 50 µg/mL (Pseudomonas aeruginosa [2]): 44.7%

SMILES: CCOC(=O)C1=C(Nc2ccccc2)C(=O)N(c2ccccc2)C1C(=O)OCC (stereo not drawn)
- IC50 (Pseudomonas aeruginosa [3]): 50 µg/mL (≈ 127 µM)
- inhibition at 50 µg/mL (Pseudomonas aeruginosa [1]): 35.5%
- inhibition of growth at 50 µg/mL (Pseudomonas aeruginosa [2]): 50.4%

- IC50 (Pseudomonas aeruginosa [5]): 48.4 µg/mL (≈ 100 µM)
- inhibition (Pseudomonas aeruginosa [6]): Dose-dependent effect
SMILES: CCOC(=O)C1=C(Nc2ccc(OCC)cc2)C(=O)N(c2ccc(OCC)cc2)C1C(=O)OCC (stereo not drawn)
- Activity (Pseudomonas aeruginosa [4]): Dose-dependent effect
- IC50 (Pseudomonas aeruginosa [3]): 46.6 µg/mL (≈ 96.6 µM)
- inhibition at 50 µg/mL (Pseudomonas aeruginosa [1]): 53.8%
- inhibition of growth at 50 µg/mL (Pseudomonas aeruginosa [2]): 63.1%

SMILES: CCOC(=O)C1=C(NC2CCC2)C(=O)N(C2CCC2)C1C(=O)OCC (stereo not drawn)
- inhibition at 50 µg/mL (Pseudomonas aeruginosa [1]): 41.3%
- inhibition of growth at 50 µg/mL (Pseudomonas aeruginosa [2]): 40.9%

SMILES: CCOC(=O)C1=C(Nc2ccc(Cl)cc2)C(=O)N(c2ccc(Cl)cc2)C1C(=O)OCC (stereo not drawn)
- IC50 (Pseudomonas aeruginosa [3]): 41.6 µg/mL (≈ 89.8 µM)
- inhibition at 50 µg/mL (Pseudomonas aeruginosa [1]): 20.7%
- inhibition of growth at 50 µg/mL (Pseudomonas aeruginosa [2]): 68.6%

SMILES: CCOC(=O)C1=C(NC2CC2)C(=O)N(C2CC2)C1C(=O)OCC (stereo not drawn)
- inhibition at 50 µg/mL (Pseudomonas aeruginosa [1]): 11.8%
- inhibition of growth at 50 µg/mL (Pseudomonas aeruginosa [2]): 26.6%

SMILES: CCOC(=O)C1=C(Nc2cccc(F)c2)C(=O)N(c2cccc(F)c2)C1C(=O)OCC (stereo not drawn)
- inhibition at 50 µg/mL (Pseudomonas aeruginosa [1]): 27.5%
- inhibition of growth at 50 µg/mL (Pseudomonas aeruginosa [2]): 20.3%

SMILES: CCOC(=O)C1=C(Nc2cccc(C(=O)OCC)c2)C(=O)N(c2cccc(C(=O)OCC)c2)C1C(=O)OCC (stereo not drawn)
- inhibition at 50 µg/mL (Pseudomonas aeruginosa [1]): 42%
- inhibition of growth at 50 µg/mL (Pseudomonas aeruginosa [2]): 15.4%

- IC50 (Pseudomonas aeruginosa [5]): 39 µg/mL (≈ 70.6 µM)
- inhibition (Pseudomonas aeruginosa [6]): Dose-dependent effect
SMILES: CCOC(=O)C1=C(Nc2ccc(Br)cc2)C(=O)N(c2ccc(Br)cc2)C1C(=O)OCC (stereo not drawn)
- Activity (Pseudomonas aeruginosa [4]): Dose-dependent effect
- IC50 (Pseudomonas aeruginosa [3]): 38.4 µg/mL (≈ 69.5 µM)
- inhibition at 50 µg/mL (Pseudomonas aeruginosa [1]): 65.4%
- inhibition of growth at 50 µg/mL (Pseudomonas aeruginosa [2]): 76.8%

- IC50 (Pseudomonas aeruginosa [5]): 40.2 µg/mL (≈ 88.5 µM)
- inhibition (Pseudomonas aeruginosa [6]): Dose-dependent effect
SMILES: CCOC(=O)C1=C(Nc2ccc(OC)cc2)C(=O)N(c2ccc(OC)cc2)C1C(=O)OCC (stereo not drawn)
- Activity (Pseudomonas aeruginosa [4]): Dose-dependent effect
- IC50 (Pseudomonas aeruginosa [3]): 34.2 µg/mL (≈ 75.3 µM)
- inhibition at 50 µg/mL (Pseudomonas aeruginosa [1]): 61.4%
- inhibition of growth at 50 µg/mL (Pseudomonas aeruginosa [2]): 80.8%

- IC50 (Pseudomonas aeruginosa [5]): 28.8 µg/mL (≈ 62.2 µM)
- inhibition (Pseudomonas aeruginosa [6]): Dose-dependent effect
SMILES: CCOC(=O)C1=C(Nc2cccc(Cl)c2)C(=O)N(c2cccc(Cl)c2)C1C(=O)OCC (stereo not drawn)
- Activity (Pseudomonas aeruginosa [4]): Dose-dependent effect
- IC50 (Pseudomonas aeruginosa [3]): 27.8 µg/mL (≈ 60 µM)
- inhibition at 50 µg/mL (Pseudomonas aeruginosa [1]): 70.2%
- inhibition of growth at 50 µg/mL (Pseudomonas aeruginosa [2]): 83%

- inhibition (Pseudomonas aeruginosa [6]): Dose-dependent effect
SMILES: CC[C@H]1OC(=O)[C@H](C)[C@@H](O[C@H]2C[C@@](C)(OC)[C@@H](O)[C@H](C)O2)[C@H](C)[C@@H](O[C@@H]2O[C@H](C)C[C@H](N(C)C)[C@H]2O)[C@](C)(O)C[C@@H](C)C(=O)[C@H](C)[C@@H](O)[C@]1(C)O [ERYTHROMYCIN]
- Activity (Pseudomonas aeruginosa [4]): Dose-dependent effect
- IC50 (Pseudomonas aeruginosa [3]): 33.2 µg/mL (≈ 45.2 µM)
- inhibition at 50 µg/mL (Pseudomonas aeruginosa [1]): 45.7%
- inhibition of growth at 50 µg/mL (Pseudomonas aeruginosa [2]): 67.6%

SMILES: CCOC(=O)C1=C(Nc2ccc(C)cc2)C(=O)N(c2ccc(C)cc2)C1C(=O)OCC (stereo not drawn)
- inhibition at 50 µg/mL (Pseudomonas aeruginosa [1]): 13.6%
- inhibition of growth at 50 µg/mL (Pseudomonas aeruginosa [2]): 34%

SMILES: CCOC(=O)C1=C(Nc2cc(C)cc(C)c2)C(=O)N(c2cc(C)cc(C)c2)C1C(=O)OCC (stereo not drawn)
- inhibition at 50 µg/mL (Pseudomonas aeruginosa [1]): 28.9%
- inhibition of growth at 50 µg/mL (Pseudomonas aeruginosa [2]): 32.5%

- IC50 (Pseudomonas aeruginosa [5]): 47.4 µg/mL (≈ 105 µM)
- inhibition (Pseudomonas aeruginosa [6]): Dose-dependent effect
SMILES: CCOC(=O)C1=C(Nc2ccc(CC)cc2)C(=O)N(c2ccc(CC)cc2)C1C(=O)OCC (stereo not drawn)
- Activity (Pseudomonas aeruginosa [4]): Dose-dependent effect
- IC50 (Pseudomonas aeruginosa [3]): 42.2 µg/mL (≈ 93.7 µM)
- inhibition at 50 µg/mL (Pseudomonas aeruginosa [1]): 53.2%
- inhibition of growth at 50 µg/mL (Pseudomonas aeruginosa [2]): 65.8%

SMILES: CCOC(=O)C1=C(Nc2cccc(C)c2)C(=O)N(c2cccc(C)c2)C1C(=O)OCC (stereo not drawn)
- IC50 (Pseudomonas aeruginosa [3]): 48.4 µg/mL (≈ 115 µM)
- inhibition at 50 µg/mL (Pseudomonas aeruginosa [1]): 29.3%
- inhibition of growth at 50 µg/mL (Pseudomonas aeruginosa [2]): 55.5%

From ChEMBL document CHEMBL3351850, “Synthesis and anti-biofilm activities of dihydro-pyrrol-2-one derivatives on Pseudomonas aeruginosa” (Bioorg Med Chem Lett, 2015)
